Data taken from ChEMBL document CHEMBL3271959, “Comparative stereochemistry in the aziridine ring openings of N-methylmitomycin A and 7-methoxy-1,2-(N-methylaziridino)mitosene” (J Med Chem, 1977).
Active and inactive are the calls of the source. The calls are words filed in the database; no cut-off is given here.

Columns and labels:
[1] = tested on: Enterobacteria phage lambda; assay: Induction of lambda phage lytic activity in Escherichia coli W1709(lambda) assessed as ratio of plaques in treated culture to control at 0.0125 ug/ml preincubated for 90 mins followed by heart infusion broth and glucose addition measured after 120 mins; type: functional
Escherichia coli [2] = assay: Toxicity in Escherichia coli W1709(lambda) at 3.1 ug/ml; type: organism-based; conditions: in vivo
[3] = tested on: Enterobacteria phage lambda; assay: Induction of lambda phage lytic activity in Escherichia coli W1709(lambda) assessed as ratio of plaques in treated culture to control at 0.05 ug/ml preincubated for 90 mins followed by heart infusion broth and glucose addition measured after 120 mins; type: functional
[4] = tested on: Enterobacteria phage lambda; assay: Induction of lambda phage lytic activity in Escherichia coli W1709(lambda) assessed as ratio of plaques in treated culture to control at 0.003 ug/ml preincubated for 90 mins followed by heart infusion broth and glucose addition measured after 120 mins; type: functional
[5] = tested on: Enterobacteria phage lambda; assay: Induction of lambda phage lytic activity in Escherichia coli W1709(lambda) assessed as ratio of plaques in treated culture to control at 0.8 ug/ml preincubated for 90 mins followed by heart infusion broth and glucose addition measured after 120 mins; type: functional
[6] = tested on: Enterobacteria phage lambda; assay: Induction of lambda phage lytic activity in Escherichia coli W1709(lambda) assessed as ratio of plaques in treated culture to control at 3.1 ug/ml preincubated for 90 mins followed by heart infusion broth and glucose addition measured after 120 mins; type: functional
[7] = tested on: Enterobacteria phage lambda; assay: Induction of lambda phage lytic activity in Escherichia coli W1709(lambda) assessed as ratio of plaques in treated culture to control at 0.2 ug/ml preincubated for 90 mins followed by heart infusion broth and glucose addition measured after 120 mins; type: functional
P388 [8] = assay: Antitumor activity against mouse P388 cells allografted in CDF1 mouse assessed as effect on median survival time at 0.8 mg/kg/day administered qd on day 1 and 5 relative to control; type: functional
Procedure, shortened: (§1)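 Male CDF1 mice were implanted intraperitoneally with 10^6 P388 ascites cells. Treatment was given once daily on days 1 and 5 only. Groups were six mice each. Median survival time was taken for each group.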

Escherichia coli [9] = assay: Toxicity in Escherichia coli W1709(lambda) at 0.0125 ug/ml; type: organism-based; conditions: in vivo
P388 [10] = assay: Antitumor activity against mouse P388 cells allografted in CDF1 mouse assessed as effect on median survival time at 0.4 mg/kg/day administered qd on day 1 and 5 relative to control; type: functional; procedure, shortened: as §1
P388 [11] = assay: Antitumor activity against mouse P388 cells allografted in CDF1 mouse assessed as mouse survival at 0.8 mg/kg/day administered qd on day 1 and 5 measured on day 30; type: functional, organism-based; procedure, shortened: as §1
Mus musculus [12] = assay: Toxicity in CDF1 mouse allografted with mouse P388 cells assessed as change in weight at 0.2 mg/kg/day administered qd on day 1 and 5 (reference value: 3.4 g); type: organism-based; conditions: in vivo; procedure, shortened: as §1
P388 [13] = assay: Antitumor activity against mouse P388 cells allografted in CDF1 mouse assessed as mouse survival at 1.6 mg/kg/day administered qd on day 1 and 5 measured on day 5; type: functional, organism-based; procedure, shortened: as §1
P388 [14] = assay: Antitumor activity against mouse P388 cells allografted in CDF1 mouse assessed as mouse survival at 0.1 mg/kg/day administered qd on day 1 and 5 measured on day 30; type: functional, organism-based; procedure, shortened: as §1
P388 [15] = assay: Antitumor activity against mouse P388 cells allografted in CDF1 mouse assessed as mouse survival at 0.1 mg/kg/day administered qd on day 1 and 5 measured on day 5; type: functional, organism-based; procedure, shortened: as §1
Mus musculus [16] = assay: Toxicity in CDF1 mouse allografted with mouse P388 cells assessed as change in weight at 3.2 mg/kg/day administered qd on day 1 and 5 (reference value: 3.4 g); type: organism-based; conditions: in vivo; procedure, shortened: as §1
P388 [17] = assay: Antitumor activity against mouse P388 cells allografted in CDF1 mouse assessed as mouse survival at 0.4 mg/kg/day administered qd on day 1 and 5 measured on day 5; type: functional, organism-based; procedure, shortened: as §1
Mus musculus [18] = assay: Toxicity in CDF1 mouse allografted with mouse P388 cells assessed as change in weight at 1.6 mg/kg/day administered qd on day 1 and 5 (reference value: 3.4 g); type: organism-based; conditions: in vivo; procedure, shortened: as §1
P388 [19] = assay: Antitumor activity against mouse P388 cells allografted in CDF1 mouse assessed as effect on median survival time at 0.1 mg/kg/day administered qd on day 1 and 5 relative to control; type: functional; procedure, shortened: as §1
Mus musculus [20] = assay: Toxicity in CDF1 mouse allografted with mouse P388 cells assessed as change in weight at 0.1 mg/kg/day administered qd on day 1 and 5 (reference value: 3.4 g); type: organism-based; conditions: in vivo; procedure, shortened: as §1
P388 [21] = assay: Antitumor activity against mouse P388 cells allografted in CDF1 mouse assessed as effect on median survival time at 1.6 mg/kg/day administered qd on day 1 and 5 relative to control; type: functional; procedure, shortened: as §1
P388 [22] = assay: Antitumor activity against mouse P388 cells allografted in CDF1 mouse assessed as mouse survival at 0.8 mg/kg/day administered qd on day 1 and 5 measured on day 5; type: functional, organism-based; procedure, shortened: as §1
P388 [23] = assay: Antitumor activity against mouse P388 cells allografted in CDF1 mouse assessed as effect on median survival time at 0.2 mg/kg/day administered qd on day 1 and 5 relative to control; type: functional; procedure, shortened: as §1
P388 [24] = assay: Antitumor activity against mouse P388 cells allografted in CDF1 mouse assessed as mouse survival at 1.6 mg/kg/day administered qd on day 1 and 5 measured on day 30; type: functional, organism-based; procedure, shortened: as §1
P388 [25] = assay: Antitumor activity against mouse P388 cells allografted in CDF1 mouse assessed as mouse survival at 0.2 mg/kg/day administered qd on day 1 and 5 measured on day 5; type: functional, organism-based; procedure, shortened: as §1
P388 [26] = assay: Antitumor activity against mouse P388 cells allografted in CDF1 mouse assessed as effect on median survival time at 3.2 mg/kg/day administered qd on day 1 and 5 relative to control; type: functional; procedure, shortened: as §1
Mus musculus [27] = assay: Toxicity in CDF1 mouse allografted with mouse P388 cells assessed as change in weight at 0.8 mg/kg/day administered qd on day 1 and 5 (reference value: 3.4 g); type: organism-based; conditions: in vivo; procedure, shortened: as §1
Escherichia coli [28] = assay: Toxicity in Escherichia coli W1709(lambda) at 0.05 ug/ml; type: organism-based; conditions: in vivo
Mus musculus [29] = assay: Toxicity in CDF1 mouse allografted with mouse P388 cells assessed as change in weight at 0.4 mg/kg/day administered qd on day 1 and 5 (reference value: 3.4 g); type: organism-based; conditions: in vivo; procedure, shortened: as §1
P388 [30] = assay: Antitumor activity against mouse P388 cells allografted in CDF1 mouse assessed as mouse survival at 0.2 mg/kg/day administered qd on day 1 and 5 measured on day 30; type: functional, organism-based; procedure, shortened: as §1
P388 [31] = assay: Antitumor activity against mouse P388 cells allografted in CDF1 mouse assessed as mouse survival at 3.2 mg/kg/day administered qd on day 1 and 5 measured on day 5; type: functional, organism-based; procedure, shortened: as §1
P388 [32] = assay: Antitumor activity against mouse P388 cells allografted in CDF1 mouse assessed as mouse survival at 0.4 mg/kg/day administered qd on day 1 and 5 measured on day 30; type: functional, organism-based; procedure, shortened: as §1
P388 [33] = assay: Antitumor activity against mouse P388 cells allografted in CDF1 mouse assessed as mouse survival at 3.2 mg/kg/day administered qd on day 1 and 5 measured on day 30; type: functional, organism-based; procedure, shortened: as §1
Escherichia coli [34] = assay: Toxicity in Escherichia coli W1709(lambda) at 0.2 ug/ml; type: organism-based; conditions: in vivo
Procedure, shortened: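 Screened for induction of lytic activity by lambda-bacteriophage lysogenic in Escherichia coli, at 3.1, 0.8, 0.2, 0.05, 0.0125 and 0.003 ug/mL. The read-out was the ratio of plaques induced by the test compound to plaques in an untreated control. Wells where the compound was toxic to the culture were scored "T" instead of a ratio.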

Mus musculus [35] = assay: Toxicity in CDF1 mouse allografted with mouse P388 cells assessed as change in weight at 6.4 mg/kg/day administered qd on day 1 and 5 (reference value: 3.4 g); type: organism-based; conditions: in vivo; procedure, shortened: as §1
Escherichia coli [36] = assay: Toxicity in Escherichia coli W1709(lambda) at 0.8 ug/ml; type: organism-based; conditions: in vivo
P388 [37] = assay: Antitumor activity against mouse P388 cells allografted in CDF1 mouse assessed as mouse survival at 6.4 mg/kg/day administered qd on day 1 and 5 measured on day 30; type: functional, organism-based; procedure, shortened: as §1
P388 [38] = assay: Antitumor activity against mouse P388 cells allografted in CDF1 mouse assessed as mouse survival at 6.4 mg/kg/day administered qd on day 1 and 5 measured on day 5; type: functional, organism-based; procedure, shortened: as §1
P388 [39] = assay: Antitumor activity against mouse P388 cells allografted in CDF1 mouse assessed as effect on median survival time at 6.4 mg/kg/day administered qd on day 1 and 5 relative to control; type: functional; procedure, shortened: as §1

Row | SMILES | T/C [1] | T/C [3] | T/C [4] | T/C [5] | T/C [6] | T/C (P388 [8]) | T/C (P388 [10]) | Activity (Mus musculus [12]) | Activity (P388 [13]) | Activity (Mus musculus [16]) | Activity (P388 [17]) | Activity (Mus musculus [18]) | T/C (P388 [21]) | Activity (P388 [22]) | T/C (P388 [23]) | Activity (P388 [24]) | Activity (P388 [25]) | T/C (P388 [26]) | Activity (Mus musculus [27]) | Activity (Mus musculus [29]) | other results
1 | COC1=C(C)C(=O)c2c(c(COC(N)=O)c3n2C[C@H]2[C@@H]3N2C)C1=O (some centres not stated) | 3 | 3.4 | 0.8 | 38.8 | 35.4 |  |  |  |  |  |  |  |  |  |  |  |  |  |  |  | Activity (Escherichia coli [2]): Toxic
2 | COC1=C(C)C(=O)c2c(c(COC(N)=O)c3n2CCC3O)C1=O (racemic) |  |  |  | 2.9 | 6.9 |  |  |  |  |  |  |  |  |  |  |  |  |  |  |  | 
3 | CN[C@@H]1Cn2c3c(c(COC(N)=O)c2[C@@H]1O)C(=O)C(OC)=C(C)C3=O (relative stereo) |  |  |  | 4.4 | 22.4 |  |  |  |  |  |  |  |  |  |  |  |  |  |  |  | T/C [7]: 2; Activity (Escherichia coli [2]): Toxic
4 | CN[C@@H]1Cn2c3c(c(COC(N)=O)c2[C@H]1O)C(=O)C(OC)=C(C)C3=O (relative stereo) |  |  |  | 2.4 | 7 |  |  |  |  |  |  |  |  |  |  |  |  |  |  |  | 
5 | COC1=C(C)C(=O)C2=C(C1=O)[C@@H](COC(N)=O)[C@@]1(OC)[C@H]3N[C@H]3CN21 [MITOMYCIN A] | 31.1 |  | 7.4 |  |  | 155% | 140% | 0.1 g | Active | -2.1 g | Active | -3.1 g | 165% | Active | 130% | inactive | Active | 180% | -2.6 g | -0.4 g | Activity (Escherichia coli [9]): Toxic; Activity (P388 [11]): inactive; Activity (P388 [14]): inactive; Activity (P388 [15]): Active; T/C (P388 [19]): 120%; Activity (Mus musculus [20]): 0.3 g; Activity (Escherichia coli [28]): Toxic; Activity (P388 [30]): inactive; Activity (P388 [31]): Active; Activity (P388 [32]): inactive; Activity (P388 [33]): inactive
6 | CO[C@@]12[C@H](COC(N)=O)C3=C(C(=O)C(C)=C(N)C3=O)N1C[C@@H]1N[C@@H]12 [MITOMYCIN] | 6.6 | 17.6 | 2.7 |  |  | 175% | 130% | 0.3 g | Active | -2.3 g | Active | 0.1 g | 175% | Active | 125% | inactive | Active | 270% | -0.8 g | 0 g | Activity (P388 [14]): inactive; Activity (P388 [15]): Active; T/C (P388 [19]): 120%; Activity (Mus musculus [20]): 0 g; Activity (Escherichia coli [28]): Toxic; Activity (Escherichia coli [34]): Toxic; Activity (P388 [30]): inactive; Activity (P388 [31]): Active; Activity (P388 [32]): inactive
7 | COC1=C(C)C(=O)C2=C(C1=O)[C@@H](COC(N)=O)[C@@]1(OC)[C@@H]3[C@H](CN21)N3C (some centres not stated) [N-METHYL-MITOMYCIN A] | 3.7 | 8.2 | 1.8 |  |  | 145% | 130% | 0.3 g | Active | -3.1 g | Active | -1.6 g | 145% | Active | 115% | inactive | Active | 180% | -0.3 g | 0.9 g | Activity (P388 [11]): inactive; T/C [7]: 21.2; Activity (Mus musculus [35]): -2.4 g; Activity (Escherichia coli [36]): Toxic; Activity (P388 [37]): inactive; Activity (P388 [30]): inactive; Activity (P388 [38]): Active; Activity (P388 [31]): Active; Activity (P388 [32]): inactive; T/C (P388 [39]): 165%
